Test results taken from ChEMBL document CHEMBL1138831, “Computer-assisted design of selective imidazole inhibitors for cytochrome p450 enzymes” (J Med Chem, 2004).

Assays:
Camphor 5-monooxygenase [1] = target: T1, Camphor 5-monooxygenase (Pseudomonas putida, UniProt P00183); experiment: Inhibition of wild type cytochrome P450cam expressed in Escherichia coli
T1 sequence (P00183 whole entry): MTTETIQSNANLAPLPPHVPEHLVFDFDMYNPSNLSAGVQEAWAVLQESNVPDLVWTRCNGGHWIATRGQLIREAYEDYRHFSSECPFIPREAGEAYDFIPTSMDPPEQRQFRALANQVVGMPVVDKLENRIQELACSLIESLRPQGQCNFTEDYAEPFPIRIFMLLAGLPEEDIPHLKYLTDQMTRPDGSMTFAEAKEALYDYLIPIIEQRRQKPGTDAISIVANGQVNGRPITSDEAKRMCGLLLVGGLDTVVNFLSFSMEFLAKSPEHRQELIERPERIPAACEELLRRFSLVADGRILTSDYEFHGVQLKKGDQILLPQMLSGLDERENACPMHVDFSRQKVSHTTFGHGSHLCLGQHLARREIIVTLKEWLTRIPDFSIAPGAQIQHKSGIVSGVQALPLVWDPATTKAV

Camphor 5-monooxygenase [2] = target: T2, Camphor 5-monooxygenase (Pseudomonas putida, UniProt P00183, L244A); experiment: Inhibition of L244A mutant cytochrome P450cam expressed in Escherichia coli
Summary of the method: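 Camphor-depleted enzyme at 20 nM in 100 mM potassium phosphate, with inhibitor at varying amounts added in DMSO (≤3% of volume). Incubated 15 min at 20 °C, then quenched with CH2Cl2 containing 2 mM β-thujone internal standard. Product/starting-material ratio was measured by GC to give turnover, and IC50 was fitted with a Langmuir isotherm.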

Camphor 5-monooxygenase [3] = target: T1, Camphor 5-monooxygenase; experiment: Inhibition of wild type cytochrome P450cam expressed in Escherichia coli at 1 mM
Summary of the method: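 Camphor-depleted enzyme in 100 mM potassium phosphate, with inhibitor at 1 mM added in DMSO (≤3% of volume). Incubated 15 min at 20 °C, then quenched with CH2Cl2 containing 2 mM β-thujone internal standard. Turnover was taken from the GC product/starting-material ratio and expressed as percent inhibition.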

Camphor 5-monooxygenase [4] = target: T1, Camphor 5-monooxygenase; experiment: Binding constant for wild type cytochrome P450cam expressed in Escherichia coli; conditions: read-out: Ks
Summary of the method: (§1)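 Camphor stripped from the enzyme by two elutions with 100 mM sodium phosphate over a size-exclusion column, leaving low-spin water-bound heme. 0.5 μM protein in 100 mM potassium phosphate at 37 °C, measured by difference UV spectroscopy. The 416 nm trough to 424 nm peak absorbance difference was fitted by nonlinear regression to ΔA = ΔAmax[I]/(Ks+[I]).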

Camphor 5-monooxygenase [5] = target: T2, Camphor 5-monooxygenase; experiment: Binding constant for L244A mutant cytochrome P450cam expressed in Escherichia coli; conditions: read-out: Ks; summary of the method: as §1

IC50 (Camphor 5-monooxygenase [1]) | SMILES | IC50 (Camphor 5-monooxygenase [2]) | inhibition at 1000 µM (Camphor 5-monooxygenase [3]) | other results
1.5 µM | c1cn(CC2CCCCC2)cn1 | – | – | –
– | CCCc1cncn1CC1CC1 | 36 µM | 60% | –
4 µM | c1cn(CC2CC2)cn1 | – | – | –
– | c1ccc(Cn2cncc2C2CC2)cc1 | 41 µM | 30% | –
– | CC(C)Cc1cncn1CC1CC1 | 10.1 µM | 20% | –
– | CCCc1cncn1C1CCCC1 | 6.5 µM | 60% | –
0.8 µM | CCC(CC)Cn1ccnc1 | – | – | –
– | CC(C)(C)Cc1cncn1C1CC1 | 129 µM | 80% | –
– | CC(=O)N1CCN(c2ccc(OC[C@@H]3CO[C@@](Cn4ccnc4)(c4ccc(Cl)cc4Cl)O3)cc2)CC1 [KETOCONAZOLE] | – | – | Kd (Camphor 5-monooxygenase [4]): 0.5 µM; Kd (Camphor 5-monooxygenase [5]): 0.6 µM

SMILES | IC50 (Camphor 5-monooxygenase [1]) | IC50 (Camphor 5-monooxygenase [2]) | inhibition at 1000 µM (Camphor 5-monooxygenase [3]) | other results
c1ccc(Cn2ccnc2)cc1 [BENZYLIMIDAZOLE] | 16 µM | – | – | –
